Test results: ChEMBL document CHEMBL4024768, “Discovery and Optimization of Thiazolidinyl and Pyrrolidinyl Derivatives as Inhaled PDE4 Inhibitors for Respiratory Diseases” (J Med Chem, 2017)

Key:
[1] = Drug level in human hepatocytes treated with 3, 5 -Dichloro-4-( (S)-2-(3 -(cyclopropylmethoxy)-4-(difluoromethoxy)phenyl)-2-(((S)-1-((3- (dimethylcarbamoyl)-phenyl)sulfonyl)pyrrolidine-2-carbonyl)oxy)ethyl)pyridine 1-Oxide at 10 uM after 60 mins by LC-MS/MS analysis; assay type: ADME, cell-based, Hepatocyte; conditions: 1 h
Method in brief: (§1)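 Pooled mixed-sex cryopreserved human hepatocytes (1 million cells/mL) in Leibovitz L-15 at 37 °C, compound at 10 μM in duplicate. Sampled at 0 and 60 min. Protein-free supernatant evaporated under nitrogen, reconstituted in mobile phase and analysed by LC−MS/MS. Cell-free medium incubation for 60 min as control.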

[2] = Inhibition of PDE4 in human PBMC assessed as reduction in LPS-induced TNFalpha release after 18 hrs by quantitative ELISA
[3] = Drug level in human hepatocytes treated with 3, 5-Dichloro-4-((S)-2-(3-(cyclopropylmethoxy)-4-(difluoromethoxy)phenyl)-2-((S)-3-(3-(dimethylcarbamoyl)-phenylsulfonyl)thiazolidine-2-carbonyloxy)ethyl)pyridine 1-Oxide at 10 uM after 60 mins by LC-MS/MS analysis; assay type: ADME, cell-based, Hepatocyte; conditions: 1 h; method in brief: as §1
[4] = Inhibition of PDE4 in human U937 cell lysates assessed as residual cAMP after 2.5 mins by LANCE assay

Row | Drug metabolism [1] | IC50 [2] [nM] | Drug metabolism [3] | IC50 [4] [nM] | Compound
1 | Metabolite_Detected | > 1000 | – | – | CN(C)C(=O)c1cccc(S(=O)(=O)N2CCC[C@H]2C(=O)O)c1
2 | Metabolite_Detected | 480 | Metabolite_Detected | – | [O-][n+]1cc(Cl)c(C[C@H](O)c2ccc(OC(F)F)c(OCC3CC3)c2)c(Cl)c1
3 | – | 1.95 | Metabolite_Detected | 0.183 to 1.95 | CN(C)C(=O)c1cccc(S(=O)(=O)N2CCS[C@H]2C(=O)O[C@@H](Cc2c(Cl)c[n+]([O-])cc2Cl)c2ccc(OC(F)F)c(O)c2)c1 (relative stereo)
